In ChEMBL document CHEMBL1142589, “Steroidal alkaloids from the bulbs of Fritillaria puqiensis” (2005):
Calls of active or inactive are those of the source. The calls are words filed in the database; no cut-off is given here.

Experiments:
Mus musculus [1] = experiment: Antitussive activity in ammonia liquor-induced mouse assessed as number of cough times at 10 mg/kg, po daily for 3 consecutive days administered before ammonia liquor induction measured for 3 mins; type: functional
Outline: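 Mice were dosed for three days, with vehicle 0.5% sodium carboxymethyl cellulose at 0.2 mL/mouse; codeine 10 mg/kg served as positive control. On day 3, 2 h post-dose, each mouse was placed in a glass chamber and exposed for 5 s to 28% NH4OH aerosol nebulised by compressed air at about 400 mmHg. Coughs were counted over 3 min from spray onset; n = 10, mean ± SD.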

Mus musculus [2] = experiment: Antitussive activity in ammonia liquor-induced mouse assessed as number of cough times at 5 mg/kg, po daily for 3 consecutive days administered before ammonia liquor induction measured for 3 mins; type: functional
Outline: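 Mice were dosed in 0.5% sodium carboxymethyl cellulose vehicle (0.2 mL/mouse). On day 3, 2 h after dosing, they were placed in a glass chamber and exposed for 5 s to 28% NH₄OH aerosol, nebulized with compressed air at about 400 mmHg. Coughs were counted over 3 min from spray start. Codeine 10 mg/kg was the positive control and vehicle the negative control. n = 10, mean ± SD.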

HL-60 [3] = experiment: Antitumor activity against human HL-60 cells at 10 uM by MTT assay; type: functional
Outline: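 HL-60 cells were tested by MTT assay at 1×10^-7, 1×10^-6 and 1×10^-5 mol/L of each compound. Percent growth inhibition was calculated relative to untreated cells.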

SMMC-7721 [4] = experiment: Antitumor activity against human SMMC7721 cells at 1 uM by MTT assay; type: functional, cell-based
Outline: (§1)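 MTT growth-inhibition assay on human A549, BGC-823, SMMC-7721 and HL-60 cancer cells. Each compound was tested at 1×10^-7, 1×10^-6 and 1×10^-5 mol/L. Percent inhibition was calculated relative to untreated cells.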

BGC-823 [5] = experiment: Antitumor activity against human BGC-823 cells at 0.1 uM by MTT assay; type: functional, cell-based; outline: as §1
SMMC-7721 [6] = experiment: Antitumor activity against human SMMC7721 cells at 0.1 uM by MTT assay; type: functional, cell-based; outline: as §1
A549 [7] = experiment: Antitumor activity against human A549 cells at 0.1 uM by MTT assay; type: functional, cell-based; outline: as §1
HL-60 [8] = experiment: Antitumor activity against human HL-60 cells at 0.1 uM by MTT assay; type: functional, cell-based; outline: as §1
BGC-823 [9] = experiment: Antitumor activity against human BGC-823 cells at 1 uM by MTT assay; type: functional, cell-based; outline: as §1
HL-60 [10] = experiment: Antitumor activity against human HL-60 cells at 1 uM by MTT assay; type: functional, cell-based; outline: as §1
A549 [11] = experiment: Antitumor activity against human A549 cells at 1 uM by MTT assay; type: functional, cell-based; outline: as §1

| SMILES | Activity (Mus musculus [1]) | Activity (Mus musculus [2]) | Activity (HL-60 [3]) [%] | Activity (SMMC-7721 [4]) | Activity (BGC-823 [5]) | Activity (SMMC-7721 [6]) | Activity (A549 [7]) | Activity (HL-60 [8]) | Activity (BGC-823 [9]) | Activity (HL-60 [10]) | Activity (A549 [11]) |
| --- | --- | --- | --- | --- | --- | --- | --- | --- | --- | --- | --- |
| C[C@@H]1CC[C@@H]([C@@H](C)[C@@H]2CC[C@H]3[C@@H]4CC(=O)[C@H]5C[C@@H](O)CC[C@]5(C)[C@H]4CC[C@]23C)N(C)C1 [PUQIETINONE] | 11 | 17 |  |  |  |  |  |  |  |  |  |
| C[C@H]1CC[C@H]([C@@H](C)[C@H]2CC[C@H]3[C@@H]4CC(=O)[C@H]5C[C@@H](O)CC[C@]5(C)[C@H]4CC[C@]23C)NC1 | 18 | 23 | 51 | inactive | inactive | inactive | inactive | inactive | inactive | inactive | inactive |
| CC1=C2C[C@H]3[C@@H](C[C@@H](O)[C@H]4C[C@@H](O)CC[C@@]43C)[C@@H]2CC[C@@H]1[C@@H](C)[C@@H]1[C@H](O)C[C@@H](C)CN1C (relative stereo) [PUQIENINE A] | 14 | 18 |  | inactive | inactive | inactive | inactive | inactive | inactive | inactive | inactive |
| C[C@H]1CC[C@H]([C@@H](C)[C@H]2CC[C@H]3[C@@H]4CC(=O)[C@H]5C[C@@H](O[C@@H]6O[C@H](CO)[C@@H](O)[C@H](O)[C@H]6O)CC[C@]5(C)[C@H]4CC[C@]23C)N(C)C1 [PUQIETINONOSIDE] | 13 | 17 |  | inactive | inactive | inactive | inactive | inactive | inactive | inactive | inactive |
| COc1ccc2c3c1O[C@H]1[C@@H](O)C=C[C@H]4[C@@H](C2)N(C)CC[C@@]341 [CODEINE] | 5 |  |  |  |  |  |  |  |  |  |  |
| CC1=C2C[C@H]3[C@@H](CC(=O)[C@H]4C[C@@H](O)CC[C@@]43C)[C@@H]2CC[C@@H]1[C@@H](C)[C@@H]1[C@H](O)C[C@@H](C)CN1C (relative stereo) [PUQIENINE B] | 10 | 12 |  | inactive | inactive | inactive | inactive | inactive | inactive | inactive | inactive |
